According to ChEMBL document CHEMBL1137451, “Synthesis and evaluation of antifungal properties of a series of the novel 2-amino-5-oxo-4-phenyl-5,6,7,8-tetrahydroquinoline-3-carbonitrile and its analogues” (Bioorg Med Chem, 2007):
Activity calls are given as the source filed them. The calls are words filed in the database; no cut-off is given here.

Key:
Candida albicans [1] = experiment: Antifungal activity against Candida albicans 1 at 60 ug/disc after 24 hrs by disc diffusion method; format: functional; conditions: read-out: IZ
In short: (§1)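 Yeast suspensions (C. albicans strains 1, 2) and mycelial suspensions (F. oxysporum strains 1, 2; Mucor sp.) spread on YPG (0.3% yeast extract, 0.5% peptone, 1% glucose) or PDA agar. Compound applied on filter-paper discs at the stated amount; 28 °C, 24 h. Read-out is inhibition zone diameter. Controls: 50% v/v DMSO vehicle, cycloheximide, amphotericin B.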

Candida albicans [2] = experiment: Antifungal activity against Candida albicans 1 at 40 ug/disc after 24 hrs by disc diffusion method; format: functional; in short: as §1
Candida albicans [3] = experiment: Antifungal activity against Candida albicans 1 at 100 ug/disc after 24 hrs by disc diffusion method; format: functional; conditions: read-out: IZ; in short: as §1
Candida albicans [4] = experiment: Antifungal activity against Candida albicans 2 at 40 ug/disc after 24 hrs by disc diffusion method; format: functional; in short: as §1
Candida albicans [5] = experiment: Antifungal activity against Candida albicans 2 at 60 ug/disc after 24 hrs by disc diffusion method; format: functional; conditions: read-out: IZ; in short: as §1
Candida albicans [6] = experiment: Antifungal activity against Candida albicans 2 at 100 ug/disc after 24 hrs by disc diffusion method; format: functional; conditions: read-out: IZ; in short: as §1
Fusarium oxysporum [7] = experiment: Antifungal activity against Fusarium oxysporum 1 at 40 ug/disc after 24 hrs by disc diffusion method; format: functional; in short: as §1
Fusarium oxysporum [8] = experiment: Antifungal activity against Fusarium oxysporum 1 at 60 ug/disc after 24 hrs by disc diffusion method; format: functional; conditions: for zone of inhibition at 60 µg/disc: read-out: IZ; in short: as §1
Fusarium oxysporum [9] = experiment: Antifungal activity against Fusarium oxysporum 1 at 100 ug/disc after 24 hrs by disc diffusion method; format: functional; conditions: read-out: IZ; in short: as §1
Fusarium oxysporum [10] = experiment: Antifungal activity against Fusarium oxysporum 2 at 40 ug/disc after 24 hrs by disc diffusion method; format: functional; conditions: for zone of inhibition at 40 µg/disc: read-out: IZ; in short: as §1
Fusarium oxysporum [11] = experiment: Antifungal activity against Fusarium oxysporum 2 at 60 ug/disc after 24 hrs by disc diffusion method; format: functional; conditions: for zone of inhibition at 60 µg/disc: read-out: IZ; in short: as §1
Fusarium oxysporum [12] = experiment: Antifungal activity against Fusarium oxysporum 2 at 100 ug/disc after 24 hrs by disc diffusion method; format: functional; conditions: read-out: IZ; in short: as §1
Mucor [13] = experiment: Antifungal activity against Mucor at 40 ug/disc after 24 hrs by disc diffusion method; format: functional; in short: as §1
Mucor [14] = experiment: Antifungal activity against Mucor at 60 ug/disc after 24 hrs by disc diffusion method; format: functional; in short: as §1
Mucor [15] = experiment: Antifungal activity against Mucor at 100 ug/disc after 24 hrs by disc diffusion method; format: functional; in short: as §1
Candida albicans [16] = experiment: Antifungal activity against Candida albicans 1 after 24 hrs by disc diffusion method; format: functional
In short: (§2)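 Disc diffusion on Candida albicans strains 1 and 2 (yeast suspension), Fusarium oxysporum strains 1 and 2 and Mucor sp. (mycelial suspension), spread on YPG or PDA agar. Compound at graded amounts per filter-paper disc, 28 °C for 24 h. MIC taken as the lowest amount giving a 2 mm inhibition zone. Controls: 50% v/v DMSO vehicle, cycloheximide, amphotericin B.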

Candida albicans [17] = experiment: Antifungal activity against Candida albicans 2 after 24 hrs by disc diffusion method; format: functional; in short: as §2
Fusarium oxysporum [18] = experiment: Antifungal activity against Fusarium oxysporum 1 after 24 hrs by disc diffusion method; format: functional; in short: as §2
Fusarium oxysporum [19] = experiment: Antifungal activity against Fusarium oxysporum 2 after 24 hrs by disc diffusion method; format: functional; in short: as §2
Benjaminiella poitrasii [20] = experiment: Inhibition of Benjaminiella poitrasii chitin synthase at 4 ug/mL
In short: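 Chitin synthase from Benjaminiella poitrasii measured with and without compound at 4 µg/ml, using a non-radioactive chitin synthase assay. Nikkomycin Z used as reference.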

Benjaminiella poitrasii [21] = experiment: Inhibition of yeast hypha transition at 20 ug/mL after 4 hrs

Row | Structure (SMILES) | zone of inhibition at 60 µg/disc (Candida albicans [1]) [mm] | zone of inhibition at 100 µg/disc (Candida albicans [3]) [mm] | zone of inhibition at 60 µg/disc (Candida albicans [5]) [mm] | zone of inhibition at 100 µg/disc (Candida albicans [6]) [mm] | zone of inhibition at 60 µg/disc (Fusarium oxysporum [8]) [mm] | zone of inhibition at 100 µg/disc (Fusarium oxysporum [9]) [mm] | zone of inhibition at 60 µg/disc (Fusarium oxysporum [11]) [mm] | zone of inhibition at 100 µg/disc (Fusarium oxysporum [12]) [mm] | Activity (Mucor [13]) | Activity (Mucor [14]) | Activity (Mucor [15]) | MIC (Candida albicans [16]) [µg/disc] | MIC (Candida albicans [17]) [µg/disc] | MIC (Fusarium oxysporum [18]) [µg/disc] | MIC (Fusarium oxysporum [19]) [µg/disc] | Activity (Candida albicans [2]) | Activity (Candida albicans [4]) | Activity (Fusarium oxysporum [7]) | inhibition (Benjaminiella poitrasii [20]) [%] | inhibition at 20 µg/mL (Benjaminiella poitrasii [21]) [%] | also measured
1 | C[C@@H]1C[C@@H]([C@H](O)CC2CC(=O)NC(=O)C2)C(=O)[C@@H](C)C1 [CYCLOHEXIMIDE] | 4 | 7 | 4 | 7 | 5 | 7 | 5 | 7 | inactive | inactive | inactive | 40 | 40 | 20 | 20 | – | – | – | – | – | zone of inhibition at 40 µg/disc (Candida albicans [2]; read-out: IZ): 2 mm; zone of inhibition at 40 µg/disc (Candida albicans [4]; read-out: IZ): 2 mm; zone of inhibition at 40 µg/disc (Fusarium oxysporum [7]; read-out: IZ): 3 mm; zone of inhibition at 40 µg/disc (Fusarium oxysporum [10]): 3 mm
2 | COc1ccc(-c2c(C#N)c(N)nc3c2C(=O)CCC3)cc1 | 3 | 4 | 3 | 4 | – | 6 | – | 6 | inactive | inactive | inactive | 60 | 60 | 100 | 100 | inactive | inactive | inactive | 81 | 95 | Activity (Fusarium oxysporum [8]): inactive; zone of inhibition at 40 µg/disc (Fusarium oxysporum [10]): 3 mm; Activity (Fusarium oxysporum [11]): inactive
3 | N#Cc1c(N)nc2c(c1-c1ccc([N+](=O)[O-])cc1)C(=O)CCC2 | 3 | 5 | 3 | 5 | 2 | 3 | 2 | 3 | inactive | inactive | inactive | 60 | 60 | 60 | 60 | inactive | inactive | inactive | 61 | 95 | Activity (Fusarium oxysporum [10]): inactive
4 | N#Cc1c(N)nc2c(c1-c1ccccc1)C(=O)CCC2 | 2 | 6 | 2 | 6 | 3 | 6 | 3 | 6 | inactive | inactive | inactive | 60 | 60 | 60 | 60 | inactive | inactive | inactive | 66 | 90 | zone of inhibition at 40 µg/disc (Fusarium oxysporum [10]): 3 mm
5 | Cc1ccc(-c2c(C(N)=O)c(N)nc3c2C(=O)CCC3)cc1 | 2 | 4 | 2 | 4 | – | 4 | 2 | 4 | inactive | inactive | inactive | 60 | 60 | 100 | 100 | inactive | inactive | inactive | 66 | 95 | Activity (Fusarium oxysporum [8]): inactive; Activity (Fusarium oxysporum [10]): inactive
